Assay results taken from ChEMBL document CHEMBL2203283, “Novel coumarin derivatives bearing N-benzyl pyridinium moiety: potent and dual binding site acetylcholinesterase inhibitors” (Bioorg Med Chem, 2012).
pIC50: −log10 of the molar value. Converted amounts (≈) assume the structure as drawn. One block for each molecule: values may come before it.

What was measured:
[1] = Antioxidant activity of compound assessed as ferric reducing antioxidant power; type: functional
In short: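 Modified FRAP assay. Reagent mixed from 300 mM acetate buffer pH 3.6, 10 mM TPTZ in 40 mM HCl, and 20 mM ferric chloride hexahydrate solution. Ascorbic acid and BHT served as references.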

[2] = Selectivity ratio of IC50 for equine serum BuChE to IC50 for electric eel AChE
In short: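 Ellman assay with electric eel AChE and equine serum BuChE, run by the same method. Compounds are diluted in 0.1 M phosphate buffer, pH 8.0, and preincubated 15 min at 25 °C. Substrate is acetylthiocholine iodide with DTNB, read as absorbance rate at 412 nm over 6 min. Five concentrations are tested in triplicate, with IC50 taken graphically. Ratio = IC50(BuChE)/IC50(AChE).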

[3] = tested on: Radical scavenging activity; test: Antioxidant activity of compound assessed as DPPH radical scavenging activity; type: functional
In short: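 DPPH radical scavenging: compounds at five concentrations across a 0–25 range in methanol, mixed with 0.3 mM DPPH ethanol solution and left 30 min in the dark at room temperature. Absorbance read at 518 nm, with a compound-plus-methanol reading blank and a DPPH-plus-methanol negative control. % inhibition = [(A_B−A_A)/A_B]×100; IC50 calculated; ascorbic acid as reference.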

Cholinesterase = Cholinesterase (Equus caballus, UniProt P81908); test: Inhibition of equine serum BuChE using acetylthiocholine iodide as substrate by Ellman's method
Acetylcholinesterase = Acetylcholinesterase (Electrophorus electricus, UniProt O42275); test: Inhibition of electric eel AChE using acetylthiocholine iodide as substrate by Ellman's method
Acetylcholinesterase, sequence (O42275 whole entry): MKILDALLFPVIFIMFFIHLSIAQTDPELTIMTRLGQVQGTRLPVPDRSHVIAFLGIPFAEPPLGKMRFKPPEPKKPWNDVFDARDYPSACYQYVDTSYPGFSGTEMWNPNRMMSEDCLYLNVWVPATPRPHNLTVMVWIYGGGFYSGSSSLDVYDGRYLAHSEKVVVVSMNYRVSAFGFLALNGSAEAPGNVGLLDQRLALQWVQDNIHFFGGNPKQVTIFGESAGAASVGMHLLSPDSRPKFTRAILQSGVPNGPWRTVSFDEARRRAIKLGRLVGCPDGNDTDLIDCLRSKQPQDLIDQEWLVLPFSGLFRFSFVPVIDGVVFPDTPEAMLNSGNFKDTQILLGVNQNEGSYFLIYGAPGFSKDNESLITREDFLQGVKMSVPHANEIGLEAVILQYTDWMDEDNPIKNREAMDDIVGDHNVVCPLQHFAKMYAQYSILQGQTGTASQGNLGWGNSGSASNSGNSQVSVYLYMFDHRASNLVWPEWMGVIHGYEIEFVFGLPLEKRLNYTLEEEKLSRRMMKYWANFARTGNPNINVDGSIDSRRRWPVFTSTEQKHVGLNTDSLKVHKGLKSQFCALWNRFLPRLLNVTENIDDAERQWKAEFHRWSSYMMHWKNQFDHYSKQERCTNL

Cholinesterase, sequence (P81908 whole entry): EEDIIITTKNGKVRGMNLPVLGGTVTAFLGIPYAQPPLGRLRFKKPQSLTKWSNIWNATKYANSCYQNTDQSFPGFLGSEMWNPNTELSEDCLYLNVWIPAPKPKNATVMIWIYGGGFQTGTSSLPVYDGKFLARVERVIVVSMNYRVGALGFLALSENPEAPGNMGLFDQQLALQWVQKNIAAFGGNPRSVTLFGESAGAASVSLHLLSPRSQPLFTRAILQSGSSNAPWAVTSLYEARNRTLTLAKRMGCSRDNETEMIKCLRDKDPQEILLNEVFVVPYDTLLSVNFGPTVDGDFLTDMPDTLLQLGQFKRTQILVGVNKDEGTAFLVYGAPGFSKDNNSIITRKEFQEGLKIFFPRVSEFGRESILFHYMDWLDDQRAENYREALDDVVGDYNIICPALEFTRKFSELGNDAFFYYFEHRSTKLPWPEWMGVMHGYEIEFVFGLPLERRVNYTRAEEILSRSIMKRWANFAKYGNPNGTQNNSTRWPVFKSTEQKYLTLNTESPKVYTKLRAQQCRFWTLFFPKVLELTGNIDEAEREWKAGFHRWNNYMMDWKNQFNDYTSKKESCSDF

SMILES: COc1cccc2cc(C(=O)/C=C/c3cc[n+](Cc4ccccc4C)cc3)c(=O)oc12.[Cl-]
Activity [1]: < 150
Ratio IC50 [2]: 2140
IC50 [3]: > 25 mg/L
pIC50 (Cholinesterase): 6.47
pIC50 (Acetylcholinesterase): 9.80

SMILES: COc1cccc2cc(C(=O)/C=C/c3cc[n+](Cc4ccccc4F)cc3)c(=O)oc12.[Br-]
Activity [1]: < 150
Ratio IC50 [2]: 12.6
IC50 [3]: > 25 mg/L
pIC50 (Cholinesterase): 6.48
pIC50 (Acetylcholinesterase): 7.59

SMILES: COc1cccc2cc(C(=O)/C=C/c3cc[n+](Cc4cccc(Cl)c4)cc3)c(=O)oc12.[Cl-]
Activity [1]: < 150
Ratio IC50 [2]: 6.5
IC50 [3]: > 25 mg/L
pIC50 (Cholinesterase): 6.25
pIC50 (Acetylcholinesterase): 7.07

IC50 [3]: > 25 mg/L
SMILES: COc1cccc2cc(C(=O)/C=C/c3cc[n+](Cc4ccccc4)cc3)c(=O)oc12.[Cl-]
Activity [1]: < 150

SMILES: COc1cccc2cc(C(=O)/C=C/c3cc[n+](Cc4cccc(F)c4)cc3)c(=O)oc12.[Cl-]
Activity [1]: < 150
Ratio IC50 [2]: 4470
IC50 [3]: > 25 mg/L
pIC50 (Cholinesterase): 5.68
pIC50 (Acetylcholinesterase): 9.33

SMILES: COc1cccc2cc(C(=O)/C=C/c3cc[n+](Cc4ccc(CCl)cc4)cc3)c(=O)oc12.[Cl-]
Activity [1]: < 150
Ratio IC50 [2]: 9.4
IC50 [3]: > 25 mg/L
pIC50 (Cholinesterase): 4.82
pIC50 (Acetylcholinesterase): 5.80

SMILES: COc1cccc2cc(C(=O)/C=C/c3cc[n+](Cc4c(F)cccc4[N+](=O)[O-])cc3)c(=O)oc12.[Cl-]
Activity [1]: < 150
Ratio IC50 [2]: 2.1
IC50 [3]: > 25 mg/L
pIC50 (Cholinesterase): 6.16
pIC50 (Acetylcholinesterase): 6.48

SMILES: O=C(/C=C/c1cc[n+](Cc2ccc(F)cc2)cc1)c1cc2ccccc2oc1=O.[Cl-]
Activity [1]: < 150
Ratio IC50 [2]: 1.2
IC50 [3]: > 25 mg/L
pIC50 (Cholinesterase): 6.04
pIC50 (Acetylcholinesterase): 6.12

SMILES: COc1cccc2cc(C(=O)/C=C/c3cc[n+](Cc4ccccc4Cl)cc3)c(=O)oc12.[Cl-]
Activity [1]: < 150
Ratio IC50 [2]: 272
IC50 [3]: > 25 mg/L
pIC50 (Cholinesterase): 6.90
pIC50 (Acetylcholinesterase): 9.34

SMILES: COc1cccc2cc(C(=O)/C=C/c3cc[n+](Cc4ccc(C)cc4)cc3)c(=O)oc12.[Cl-]
Activity [1]: < 150
Ratio IC50 [2]: 7.4
IC50 [3]: > 25 mg/L
pIC50 (Cholinesterase): 4.57
pIC50 (Acetylcholinesterase): 5.44

IC50 [3]: 3.6 mg/L (≈ 20.4 µM)
SMILES: O=C1O[C@H]([C@@H](O)CO)C(O)=C1O [ASCORBIC ACID]
Activity [1]: 1890

SMILES: O=C(/C=C/c1cc[n+](Cc2ccccc2F)cc1)c1cc2cc(Br)ccc2oc1=O.[Cl-]
Activity [1]: < 150
Ratio IC50 [2]: 4440
IC50 [3]: > 25 mg/L
pIC50 (Cholinesterase): 6.31
pIC50 (Acetylcholinesterase): 9.96

SMILES: COc1ccc(C[n+]2ccc(/C=C/C(=O)c3cc4cccc(OC)c4oc3=O)cc2)cc1.[Cl-]
Activity [1]: < 150
Ratio IC50 [2]: 0.7
IC50 [3]: > 25 mg/L
pIC50 (Cholinesterase): 6.01
pIC50 (Acetylcholinesterase): 5.83

SMILES: COc1cccc2cc(C(=O)/C=C/c3cc[n+](Cc4ccc(F)cc4)cc3)c(=O)oc12.[Cl-]
Activity [1]: < 150
Ratio IC50 [2]: 1.97
IC50 [3]: > 25 mg/L
pIC50 (Cholinesterase): 6.03
pIC50 (Acetylcholinesterase): 6.33

SMILES: O=C(/C=C/c1cc[n+](Cc2ccc(F)cc2)cc1)c1cc2cc(Br)ccc2oc1=O.[Cl-]
Activity [1]: < 150
Ratio IC50 [2]: 1070
IC50 [3]: > 25 mg/L
pIC50 (Cholinesterase): 6.31
pIC50 (Acetylcholinesterase): 9.34

SMILES: COc1cccc2cc(C(=O)/C=C/c3cc[n+](Cc4cccc(C#N)c4)cc3)c(=O)oc12.[Br-]
Activity [1]: < 150
Ratio IC50 [2]: 13.1
IC50 [3]: > 25 mg/L
pIC50 (Cholinesterase): 6.00
pIC50 (Acetylcholinesterase): 7.12

SMILES: COc1cccc2cc(C(=O)/C=C/c3cc[n+](Cc4cccc(C)c4)cc3)c(=O)oc12.[Cl-]
Activity [1]: < 150
Ratio IC50 [2]: 14
IC50 [3]: > 25 mg/L
pIC50 (Cholinesterase): 4.95
pIC50 (Acetylcholinesterase): 6.10

SMILES: COc1cccc2cc(C(=O)/C=C/c3cc[n+](Cc4cccc(Cl)c4Cl)cc3)c(=O)oc12.[Cl-]
Activity [1]: < 150
Ratio IC50 [2]: 57
IC50 [3]: > 25 mg/L
pIC50 (Cholinesterase): 5.17
pIC50 (Acetylcholinesterase): 6.92

SMILES: COc1cccc2cc(C(=O)/C=C/c3cc[n+](Cc4ccc(Cl)c(Cl)c4)cc3)c(=O)oc12.[Cl-]
Activity [1]: < 150
Ratio IC50 [2]: 13.6
IC50 [3]: > 25 mg/L
pIC50 (Cholinesterase): 5.24
pIC50 (Acetylcholinesterase): 6.36

SMILES: O=C(/C=C/c1cc[n+](Cc2ccccc2F)cc1)c1cc2ccccc2oc1=O.[Cl-]
Activity [1]: < 150
Ratio IC50 [2]: 1.57
IC50 [3]: > 25 mg/L
pIC50 (Cholinesterase): 6.07
pIC50 (Acetylcholinesterase): 6.27
